This is a sample that favours compounds with a hit; in the whole collection about 1.1% have one here.
Diaph inh CS – inhibits diaphorase or chemically oxidizes, flagging diaphorase assay artifacts; diaphorase resazurin-to-resorufin fluorescence, NADH, 16 min; bacterial (C. kluyveri) enzyme, not human; 190,000 tested, 0.69% active; inhibition, % at 20 µM;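 active means primary screen inhibition at 20 µM above a set limit, cut at about 50% in these data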
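Assay system – diaphorase enzyme from Clostridium kluyveri · Amount – diaphorase 0.14 U/mL (working solution) · Times – reaction incubation of 16 min at room temperature · Controls – No-NADH positive control and DMSO neutral control · Signal – resorufin fluorescence 544/590 nm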
PMI activator – activators of human phosphomannose isomerase; purified human PMI, coupled resazurin fluorescence, 20 min; hits give high values; 1 = vehicle control, 0 substrate-free wells; activation factor at 20 µM; 190,000 tested, 0.005% active;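 active means activation factor of 2 or more at 20 µM, relative to plate controls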
Target sequence (P34949 whole entry, looked up): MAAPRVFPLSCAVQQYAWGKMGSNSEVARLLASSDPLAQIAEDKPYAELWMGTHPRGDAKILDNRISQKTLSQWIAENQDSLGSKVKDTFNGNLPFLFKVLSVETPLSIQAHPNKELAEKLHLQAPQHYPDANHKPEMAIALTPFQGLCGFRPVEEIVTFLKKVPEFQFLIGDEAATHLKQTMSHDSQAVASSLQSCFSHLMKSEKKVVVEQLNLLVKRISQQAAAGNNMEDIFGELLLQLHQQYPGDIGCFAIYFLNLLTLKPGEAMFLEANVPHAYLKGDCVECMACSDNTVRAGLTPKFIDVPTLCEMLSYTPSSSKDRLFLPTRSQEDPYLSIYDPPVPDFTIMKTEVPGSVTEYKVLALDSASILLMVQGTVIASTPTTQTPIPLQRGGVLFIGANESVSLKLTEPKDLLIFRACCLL
TbHK1 inh – blocks Trypanosoma brucei hexokinase 1 activity | recombinant TbHK1, G6PDH-coupled NADH A340 | inhibition, % at 10 µM | 220,000 tested, 0.11% active | AID 1430;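 active means inhibition of 50% or more in the single-dose primary screen; inactive means inhibition below 50%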
PMI act hi M6P – PMI (human) activation, high substrate; P34949; coupled PMI enzyme assay, resazurin fluorescence, 20 min; hits give high values; 1 = untreated enzyme, 0 = substrate-free blank; activation factor at 20 µM; 190,000 tested, 0.34% active;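 active means activation factor of 2 or more at 20 µM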
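Test system: human PMI in coupled enzyme assay; Input: PMI at 15 ng/mL final; Medium: HEPES buffer, pH 7.4; Schedule: 20 min incubation at room temperature; Technique: resorufin fluorescence at Ex 544/Em 590 nm; Compound: 20 µM single dose; Probe or stimulus: Near-saturating mannose-6-phosphate, 1.0 mM.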
Diaph act CS – diaphorase activation or chemical reduction counter-screen; Diaphorase/resazurin coupled assay, resorufin fluorescence, 16 min; hits give high values; 1 = vehicle wells, 0 = NADH-free wells; 190,000 tested, 0.005% active; activation factor at 20 µM; AID 1229;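 active means diaphorase activity raised at least twofold by the compound at 20 µM; inactive means activation factor below 2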
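Material: purified diaphorase enzyme from Clostridium kluyveri / Medium: HEPES pH 7.4 buffer with MgCl2 and Tween 20 / Schedule: enzyme reaction of 16 min at room temperature / Measured by: resorufin fluorescence, excitation 544 nm, emission 590 nm / Evaluation: rise in resorufin formation, marking diaphorase activation or chemical reduction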
G6PDH CS – L. mesenteroides G6PDH inhibition counter-screen; 200,000 tested, 0.12% active; AID 1020; Purified L. mesenteroides G6PDH, diaphorase/resazurin coupled fluorescence, 45 min; inhibition, % at 5 µM; in the data active means inhibition above about 50%
Large screens that a line does not name were inactive.

Cc1cc(C(=O)Nc2nc(-c3ccccn3)cs2)ccc1[N+](=O)[O-]	PMI act hi M6P 2.4
CCN(CC)C(=O)CSc1nc2sc(C)c(C)c2c(=O)[nH]1	none
COc1cccc(C2CC(=O)N3CN(c4cccc(Cl)c4C)CSC3=C2C#N)c1OC (configuration not stated)	Diaph inh CS 51
COc1ccc(/C=N/NC(=O)c2cc(C(C)(C)C)[nH]n2)cc1COc1ccc(F)cc1F	none
COc1cc(C2CC(=O)N3CN(c4ccccc4C)CSC3=C2C#N)cc(OC)c1OC (configuration not stated)	Diaph inh CS 59
C=CCc1cccc2cc(C(=O)O)c(=O)oc12	none
O=S(=O)(c1cccs1)N1CCC(CO)(Cc2ccc(Cl)cc2)CC1	none
CCOc1ccc(C2Nc3cccc4cccc(c34)N2)cc1OC	Diaph inh CS 65
Cc1ccc(C(=O)ONc2ccc(N=O)cc2)cc1	none
Clc1ccc(-c2c[nH]c3ccccc23)nn1	Diaph inh CS 63
N#CC1=C2SCN(c3ccccc3)CN2C(=O)CC1c1ccccc1Cl (configuration not stated)	none
c1ccc2c(-c3c[nH]c4ccccc34)c3ccccc3nc2c1	none
COc1ccc(N(CCCN2C(=O)c3cccc4cccc(c34)C2=O)C(=O)c2cccc(OC)c2)cc1	Diaph inh CS 56
O=C(Nc1nc(-c2ccccn2)cs1)c1cc(Cl)ccc1[N+](=O)[O-]	none
c1ccc(CSc2nc3ncncc3[nH]2)cc1	none (no result: Diaph inh CS, PMI activator, PMI act hi M6P, Diaph act CS, G6PDH CS)
CC(C)N(C(=S)Nc1cccc(S(=O)(=O)N(C)C)c1)c1ccccc1	none (no result: Diaph inh CS, PMI activator, PMI act hi M6P, Diaph act CS, G6PDH CS)
COc1ccccc1C1Nc2cccc3cccc(c23)N1	Diaph inh CS 57
CCC(C)(C)C1CCC2(CC1)NC(=S)N(c1ccccc1)N2 (configuration not stated)	none (no result: Diaph inh CS, PMI activator, PMI act hi M6P, Diaph act CS, G6PDH CS)
Cc1ccc(C(=O)ONc2ccc(N=NC(=O)c3ccccc3O)cc2)cc1	Diaph inh CS 54
S=c1nccc(-c2cccs2)[nH]1	Diaph inh CS 54
Fc1cccc(NC(=S)NNc2c3ccccc3nc3ccccc23)c1	PMI act hi M6P 2.1
CCOC(=O)c1nnn(CC(=O)NC(=O)Nc2ccc(F)cc2)c1C(=O)OCC	none
CCC1CCCCN1c1nc2c(C=O)c(C)nn2c2ccccc12 (configuration not stated)	Diaph inh CS 68
CC(C)C(=O)N(c1cc2sc(=O)oc2c2ccccc12)S(=O)(=O)c1cccs1	Diaph inh CS 61
O=C(c1ccccc1Sc1ccccc1[N+](=O)[O-])N1CCCCC1	none
COc1ccc(C2=Nc3cccc4cccc(c34)N2)cc1	none
CC(=O)N(C)c1ccc(NC(=O)Nc2ccc(C)c(C)c2)cc1	none
COc1ccc(C2Nc3cccc4cccc(c34)N2)cc1	Diaph inh CS 52
Cc1cc(O)c(Oc2cc(C)cc(O)c2O)c(O)c1	Diaph inh CS 71.3
Cc1c(Br)c([N+](=O)[O-])nn1CC(=O)NCC1CCCO1 (configuration not stated)	none
COc1ccc(OC)c(C2CC(=O)N3CN(c4cccc(Cl)c4)CSC3=C2C#N)c1 (configuration not stated)	none
COc1ccc(-c2c(=O)n(OCc3ccccc3[N+](=O)[O-])c3ccccc3[n+]2[O-])c(OC)c1	Diaph inh CS 51.1
Cc1nc2ccc(Cl)cc2nc(C)/c1=N\O	Diaph inh CS 58.2
CCCN(CCC)C(=O)CSc1nc2c(sc(=S)n2-c2ccc(OCC)cc2)c(=O)[nH]1	Diaph inh CS 80.3
COCCn1c(N)c(C(=S)NC(=O)c2cccs2)c(=O)[nH]c1=O	none (no result: Diaph inh CS, PMI activator, PMI act hi M6P, Diaph act CS, G6PDH CS)
COc1ccc2ccccc2c1C1CC(=O)N2CN(C)CSC2=C1C#N (configuration not stated)	Diaph inh CS 52
CC(C)OC(=O)C(=O)NNc1ccccc1	none
CCn1cc(C2CC(=O)NC2=O)c2ccccc21 (configuration not stated)	none (no result: Diaph inh CS, PMI activator, PMI act hi M6P, Diaph act CS, G6PDH CS)
CC(C)CCNC(=O)c1ccc(-c2ccccc2)cc1	none
Cc1ccc(-c2ccnc(=S)[nH]2)cc1	Diaph inh CS 67

Screens (PubChem BioAssay)
